The results in this text go back to ChEMBL document CHEMBL3808388 (J Med Chem, 2016).

For one assay, the target named is T1, Rhodopsin kinase GRK1 (Homo sapiens, UniProt Q15835).
T1 sequence (Q15835 whole entry): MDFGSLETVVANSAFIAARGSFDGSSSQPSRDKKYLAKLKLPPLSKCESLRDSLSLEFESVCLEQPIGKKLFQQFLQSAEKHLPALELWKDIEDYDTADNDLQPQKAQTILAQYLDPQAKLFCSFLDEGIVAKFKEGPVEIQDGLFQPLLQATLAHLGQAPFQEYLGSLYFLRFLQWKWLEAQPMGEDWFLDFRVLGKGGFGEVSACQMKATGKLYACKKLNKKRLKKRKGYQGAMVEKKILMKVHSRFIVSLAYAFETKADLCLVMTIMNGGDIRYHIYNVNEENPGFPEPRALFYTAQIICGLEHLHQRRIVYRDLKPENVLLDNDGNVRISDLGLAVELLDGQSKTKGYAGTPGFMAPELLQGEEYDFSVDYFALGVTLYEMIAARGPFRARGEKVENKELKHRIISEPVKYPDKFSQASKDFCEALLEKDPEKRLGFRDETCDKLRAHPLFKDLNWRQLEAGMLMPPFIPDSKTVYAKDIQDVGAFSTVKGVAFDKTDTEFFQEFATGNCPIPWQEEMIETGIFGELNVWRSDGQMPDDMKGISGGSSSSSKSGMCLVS
The assay is described as follows: Inhibition of GRK1 (unknown origin) using tubulin as substrate by SDS-PAGE method.

The target in assay [1] is G protein-coupled receptor kinase 5 (Homo sapiens, UniProt P34947). The assay is described as follows: Inhibition of GRK5 (unknown origin) using tubulin as substrate by SDS-PAGE method.
Sequence of G protein-coupled receptor kinase 5 (P34947 whole entry): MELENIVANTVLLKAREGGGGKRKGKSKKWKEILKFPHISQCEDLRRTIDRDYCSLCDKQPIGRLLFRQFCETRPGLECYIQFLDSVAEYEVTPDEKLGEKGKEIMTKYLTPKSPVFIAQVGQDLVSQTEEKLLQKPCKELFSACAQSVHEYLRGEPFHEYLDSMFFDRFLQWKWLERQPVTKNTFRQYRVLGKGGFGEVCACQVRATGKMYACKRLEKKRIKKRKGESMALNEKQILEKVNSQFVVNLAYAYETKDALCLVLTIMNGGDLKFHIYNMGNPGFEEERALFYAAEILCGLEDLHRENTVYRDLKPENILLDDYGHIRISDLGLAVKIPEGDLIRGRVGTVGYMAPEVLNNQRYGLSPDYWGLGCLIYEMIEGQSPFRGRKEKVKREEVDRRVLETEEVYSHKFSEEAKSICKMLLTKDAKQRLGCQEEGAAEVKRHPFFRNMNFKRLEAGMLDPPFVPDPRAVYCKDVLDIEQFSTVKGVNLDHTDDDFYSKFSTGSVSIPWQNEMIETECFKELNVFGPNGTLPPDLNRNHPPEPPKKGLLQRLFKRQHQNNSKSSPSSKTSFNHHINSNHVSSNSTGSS
The nature of assay [2]: Inhibition of PKA (unknown origin) using CREBtide as substrate by ADP-Glo kinase assay. The arrangement: species or system Homo sapiens. The procedure, abridged: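 ADP-Glo luminescence assay following the manufacturer's protocol. Inhibition curves were fitted from luminescence. IC50s are averages of three separate experiments, each run in duplicate.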
A general note: ADP-Glo turns the ADP formed in a reaction into a luminescent signal.

The target of assay [3] is T2, Rho-associated protein kinase 1 (Homo sapiens, UniProt Q13464). The assay is described as follows: Inhibition of ROCK1 (unknown origin) by ADP-Glo kinase assay.
Target sequence in this assay (Q13464 whole entry): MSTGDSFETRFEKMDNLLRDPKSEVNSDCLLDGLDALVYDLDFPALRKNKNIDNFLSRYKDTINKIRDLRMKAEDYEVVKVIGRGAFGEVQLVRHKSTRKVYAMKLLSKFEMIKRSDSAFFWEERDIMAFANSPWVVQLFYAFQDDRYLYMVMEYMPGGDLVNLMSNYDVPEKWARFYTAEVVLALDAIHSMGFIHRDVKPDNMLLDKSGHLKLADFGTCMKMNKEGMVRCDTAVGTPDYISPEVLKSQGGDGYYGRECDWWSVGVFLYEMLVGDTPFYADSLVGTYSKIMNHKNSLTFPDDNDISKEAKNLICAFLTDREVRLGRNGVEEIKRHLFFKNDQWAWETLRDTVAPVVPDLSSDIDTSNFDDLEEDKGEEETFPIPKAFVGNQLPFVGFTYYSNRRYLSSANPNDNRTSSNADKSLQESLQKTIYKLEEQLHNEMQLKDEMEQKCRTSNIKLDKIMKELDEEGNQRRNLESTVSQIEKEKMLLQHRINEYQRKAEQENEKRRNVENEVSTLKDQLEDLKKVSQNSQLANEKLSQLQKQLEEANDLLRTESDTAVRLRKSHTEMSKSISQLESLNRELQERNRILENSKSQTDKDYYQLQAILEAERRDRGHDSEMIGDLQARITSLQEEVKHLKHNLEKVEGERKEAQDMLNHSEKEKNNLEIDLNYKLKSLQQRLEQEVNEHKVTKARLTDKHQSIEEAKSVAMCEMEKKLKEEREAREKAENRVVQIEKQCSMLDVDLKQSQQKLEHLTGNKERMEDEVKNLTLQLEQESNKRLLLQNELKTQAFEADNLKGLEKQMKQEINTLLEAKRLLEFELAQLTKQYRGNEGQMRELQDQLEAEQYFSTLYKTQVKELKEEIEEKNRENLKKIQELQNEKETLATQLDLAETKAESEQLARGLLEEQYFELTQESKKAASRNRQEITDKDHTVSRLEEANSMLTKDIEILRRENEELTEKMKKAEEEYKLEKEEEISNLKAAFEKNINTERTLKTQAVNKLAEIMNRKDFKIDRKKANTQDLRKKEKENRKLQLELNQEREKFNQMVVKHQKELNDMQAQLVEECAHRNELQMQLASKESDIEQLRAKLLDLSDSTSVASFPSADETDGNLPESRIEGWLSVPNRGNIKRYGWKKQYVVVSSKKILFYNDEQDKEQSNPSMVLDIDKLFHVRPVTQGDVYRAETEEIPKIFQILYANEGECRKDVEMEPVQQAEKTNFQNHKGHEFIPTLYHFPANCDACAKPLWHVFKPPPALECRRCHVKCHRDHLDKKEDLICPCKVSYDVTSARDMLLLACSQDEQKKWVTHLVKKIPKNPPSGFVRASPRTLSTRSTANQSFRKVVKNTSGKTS
The target of assay [4] is T2, Rho-associated protein kinase 1. The assay is described as follows: Inhibition of ROCK1 (unknown origin) at 10 uM by ADP-Glo kinase assay. In outline: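 ADP-Glo luminescence assay following the manufacturer's protocol. Percent inhibition was read at a single 10 μM inhibitor concentration.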
Target sequence in this assay (Q13464 2-1354 limits assumed): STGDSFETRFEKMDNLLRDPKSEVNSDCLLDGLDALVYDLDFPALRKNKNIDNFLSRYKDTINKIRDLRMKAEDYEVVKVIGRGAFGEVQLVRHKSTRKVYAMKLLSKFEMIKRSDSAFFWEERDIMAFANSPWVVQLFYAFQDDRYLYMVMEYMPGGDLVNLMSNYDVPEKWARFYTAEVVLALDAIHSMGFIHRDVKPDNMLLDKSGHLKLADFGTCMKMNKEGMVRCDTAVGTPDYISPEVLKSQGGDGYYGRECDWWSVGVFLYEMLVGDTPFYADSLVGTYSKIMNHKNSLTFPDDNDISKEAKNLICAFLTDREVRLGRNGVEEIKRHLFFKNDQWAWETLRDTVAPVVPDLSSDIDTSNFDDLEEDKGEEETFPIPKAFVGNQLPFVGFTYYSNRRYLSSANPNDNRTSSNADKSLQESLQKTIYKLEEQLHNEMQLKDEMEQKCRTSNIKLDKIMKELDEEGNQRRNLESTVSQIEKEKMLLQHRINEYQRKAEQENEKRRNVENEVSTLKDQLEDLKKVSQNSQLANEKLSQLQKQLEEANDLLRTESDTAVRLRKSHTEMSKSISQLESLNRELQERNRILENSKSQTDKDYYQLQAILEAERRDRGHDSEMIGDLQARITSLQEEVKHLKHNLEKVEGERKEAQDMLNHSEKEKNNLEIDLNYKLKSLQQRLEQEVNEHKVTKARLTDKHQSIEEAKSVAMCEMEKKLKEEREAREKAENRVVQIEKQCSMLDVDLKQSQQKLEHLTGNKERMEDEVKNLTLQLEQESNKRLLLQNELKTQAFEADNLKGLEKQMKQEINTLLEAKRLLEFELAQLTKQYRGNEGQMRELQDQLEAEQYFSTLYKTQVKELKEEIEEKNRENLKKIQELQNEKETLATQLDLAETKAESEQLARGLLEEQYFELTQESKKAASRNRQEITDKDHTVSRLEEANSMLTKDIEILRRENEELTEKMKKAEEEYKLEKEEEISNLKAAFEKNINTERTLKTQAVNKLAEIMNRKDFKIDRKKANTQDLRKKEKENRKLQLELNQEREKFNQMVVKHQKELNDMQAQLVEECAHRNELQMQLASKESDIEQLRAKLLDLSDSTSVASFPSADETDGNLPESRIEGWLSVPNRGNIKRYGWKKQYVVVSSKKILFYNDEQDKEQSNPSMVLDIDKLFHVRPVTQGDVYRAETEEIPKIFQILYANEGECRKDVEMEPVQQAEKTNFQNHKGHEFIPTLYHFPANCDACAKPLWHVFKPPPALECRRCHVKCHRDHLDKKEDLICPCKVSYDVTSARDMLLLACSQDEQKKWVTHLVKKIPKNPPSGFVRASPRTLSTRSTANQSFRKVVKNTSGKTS
Assay [5] concerns the target T3, Beta-adrenergic receptor kinase 1 (Mus musculus) (UniProt Q99MK8).
T3 sequence (whole entry): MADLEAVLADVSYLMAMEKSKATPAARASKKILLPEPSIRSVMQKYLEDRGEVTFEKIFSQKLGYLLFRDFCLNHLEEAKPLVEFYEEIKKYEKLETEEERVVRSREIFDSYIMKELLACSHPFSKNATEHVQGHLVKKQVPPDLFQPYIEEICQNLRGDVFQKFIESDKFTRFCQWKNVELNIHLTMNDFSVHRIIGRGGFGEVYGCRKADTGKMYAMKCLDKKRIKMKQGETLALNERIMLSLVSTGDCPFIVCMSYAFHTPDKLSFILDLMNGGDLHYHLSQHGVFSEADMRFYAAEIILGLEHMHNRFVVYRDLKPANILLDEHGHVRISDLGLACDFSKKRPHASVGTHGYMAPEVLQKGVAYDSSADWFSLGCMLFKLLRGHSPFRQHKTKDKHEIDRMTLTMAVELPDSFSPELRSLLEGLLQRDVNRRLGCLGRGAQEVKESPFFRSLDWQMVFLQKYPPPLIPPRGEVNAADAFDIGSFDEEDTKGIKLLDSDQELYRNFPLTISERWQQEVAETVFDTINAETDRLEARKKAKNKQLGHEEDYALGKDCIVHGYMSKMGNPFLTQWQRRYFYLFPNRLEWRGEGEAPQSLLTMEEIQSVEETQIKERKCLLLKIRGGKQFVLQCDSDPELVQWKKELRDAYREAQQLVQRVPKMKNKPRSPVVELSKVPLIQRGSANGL
The experiment in a line: Inhibition of GRK2 in C57BL/6 mouse cardiomyocytes assessed as increase in contractility at 1 uM preincubated for 10 mins followed by beta adrenergic receptor agonist isoproterenol addition for 2 mins. It counts as cell-based.

Assay [6] concerns the target T3, Beta-adrenergic receptor kinase 1 (Mus musculus). The assay is described as follows: Inhibition of GRK2 in C57BL/6 mouse cardiomyocytes assessed as increase in contractility at 0.5 uM preincubated for 10 mins followed by beta adrenergic receptor agonist isoproterenol addition for 2 mins. The assay is classed as cell-based.

The source made the active and inactive calls. The rule behind the calls is not given here.

Take `COc1cccc(CNC(=O)c2cc(C3NC(=O)NC(C)=C3C(=O)Nc3ccc4[nH]ncc4c3)ccc2F)c1` (stereo unspecified): the IC50 (in general, the concentration at which inhibition is half-maximal) on Rhodopsin kinase GRK1 was greater than 100 µM; in assay [1] it was 3.8 µM; in assay [2], greater than 100 µM.

Consider `CC1=C(C(=O)Nc2ccc3[nH]ncc3c2)C(c2ccc(F)c(C(=O)O)c2)NC(=O)N1` (stereo unspecified), for which the half-maximal inhibitory concentration (IC50) is greater than 100 µM against Rhodopsin kinase GRK1, 0.19 µM in assay [3] and 78.1 µM in assay [2].

As to `CC1=C(C(=O)Nc2ccc3[nH]ncc3c2)C(c2ccc(F)c(CC(=O)NCc3c(C(F)(F)F)cccc3C(F)(F)F)c2)NC(=O)N1` (stereo unspecified), the IC50 (against Rhodopsin kinase GRK1; in assay [1]; in assay [2]) was greater than 100 µM each time.

For `CC1=C(C(=O)Nc2ccc3[nH]ncc3c2)C(c2ccc(F)c(C(=O)NCc3nccc4ccccc34)c2)NC(=O)N1` (stereo unspecified), the IC50 in assay [3] is 0.012 µM; in assay [1], 1.8 µM.

With `CC1=C(C(=O)Nc2ccc3[nH]ncc3c2)C(c2ccc(F)c(C(=O)NCc3c(C(F)(F)F)cccc3C(F)(F)F)c2)NC(=O)N1` (stereo unspecified), the IC50 (at Rhodopsin kinase GRK1; in assay [1]; in assay [2]) was greater than 100 µM in each case. Besides, in assay [4], the inhibition – broadly, how much of the control response was suppressed – worked out at 22%.

For `CCCn1c(CNc2cccc(C(=O)NCc3c(F)cccc3F)c2)nnc1-c1ccncn1`, the IC50 was 9 µM at Rhodopsin kinase GRK1 and 2.2 µM in assay [1]. In assay [4], this compound showed an inhibition of 10%.

Turning to `COc1ccccc1CNC(=O)c1cc(C2NC(=O)NC(C)=C2C(=O)Nc2ccc3[nH]ncc3c2)ccc1F` (stereo unspecified), the figures for the half-maximal inhibitory concentration (IC50) (against Rhodopsin kinase GRK1; in assay [1]; in assay [2]) were 16 µM, 2.3 µM and greater than 100 µM, respectively.

As to `CC1=C(C(=O)Nc2ccc3[nH]ncc3c2)C(c2ccc(F)cc2)NC(=O)N1` (stereo unspecified) [GSK-180736A], the half-inhibitory concentration (IC50) on Rhodopsin kinase GRK1 is greater than 100 µM; in assay [3], 0.1 µM. Besides, the result in assay [5] was Active.

With `CC1=C(C(=O)Nc2ccc3[nH]ncc3c2)C(c2ccc(F)c(C(=O)NCCc3ccncc3)c2)NC(=O)N1` (stereo unspecified), the IC50 at Rhodopsin kinase GRK1 was greater than 100 µM; in assay [3], 0.084 µM; in assay [2] it was greater than 100 µM.

Regarding `CC1=C(C(=O)Nc2ccc3[nH]ncc3c2)C(c2ccc(F)c(C(=O)NCc3cccc(F)c3)c2)NC(=O)N1` (stereo unspecified), the results for the IC50 (on Rhodopsin kinase GRK1; in assay [2]) were 11.9 µM and greater than 100 µM, respectively.

`CC1=C(C(=O)Nc2ccc3[nH]ncc3c2)C(c2ccc(F)c(C(=O)NCc3ccccc3)c2)NC(=O)N1` (stereo unspecified): the values for the IC50 (against Rhodopsin kinase GRK1; in assay [1]; in assay [2]) were 71 µM, 4.7 µM and greater than 100 µM, respectively.

On to `CC1=C(C(=O)Nc2ccc3[nH]ncc3c2)C(c2ccc(F)c(CC(=O)NCc3c(C)cccc3C)c2)NC(=O)N1` (stereo unspecified), for which the concentration for half-maximal inhibition (IC50) (against Rhodopsin kinase GRK1; in assay [2]) was greater than 100 µM throughout.

For `CC1=C(C(=O)Nc2ccc3c(c2)OCO3)C(c2ccc(F)c(C(=O)NCc3ccccn3)c2)NC(=O)N1` (stereo unspecified), the 50% inhibitory concentration (IC50) (against Rhodopsin kinase GRK1; in assay [1]; in assay [2]) was greater than 100 µM throughout.

For the compound `CC1=C(C(=O)Nc2ccc3[nH]ncc3c2)C(c2ccc(F)c(C(=O)NCCc3ccccn3)c2)NC(=O)N1` (stereo unspecified), the 50% inhibitory concentration (IC50) on Rhodopsin kinase GRK1 was greater than 100 µM; in assay [1] it was 6.2 µM; in assay [2], greater than 100 µM.

In the case of `COc1cccc(OC)c1CNC(=O)Cc1cc(C2NC(=O)NC(C)=C2C(=O)Nc2ccc3[nH]ncc3c2)ccc1F` (stereo unspecified), the IC50 (at Rhodopsin kinase GRK1; in assay [1]; in assay [2]) was greater than 100 µM throughout.

Compound `Fc1ccc([C@@H]2CCNC[C@H]2COc2ccc3c(c2)OCO3)cc1` [PAROXETINE] yielded an inhibition in assay [4] of 10%. The same compound displayed an IC50 in assay [2] greater than 100 µM.

Regarding `COc1cccc(OC)c1CNC(=O)c1cc(C2NC(=O)NC(C)=C2C(=O)Nc2ccc3[nH]ncc3c2)ccc1F` (stereo unspecified), the IC50 (against Rhodopsin kinase GRK1; in assay [1]; in assay [2]) was greater than 100 µM in each case. In assay [4], this compound returned an inhibition of 0%. The outcome in assay [6] was Active.

Consider `CC1=C(C(=O)Nc2ccc3[nH]ncc3c2)C(c2ccc(F)c(C(=O)NCc3ccccn3)c2)NC(=O)N1` (stereo unspecified), for which the results for the IC50 (against Rhodopsin kinase GRK1; in assay [2]) were 3.9 µM and greater than 100 µM, respectively. For the same compound, the result in assay [6] was Active.

As for `CC1=C(C(=O)N(C)c2ccc3[nH]ncc3c2)C(c2ccc(F)c(C(=O)NCc3c(C)cccc3C)c2)NC(=O)N1` (stereo unspecified), the IC50 was greater than 100 µM at Rhodopsin kinase GRK1, 2.1 µM in assay [3] and greater than 100 µM in assay [2].

Turning to `CC1=C(C(=O)Nc2ccc3[nH]ncc3c2)C(c2ccc(F)c(C(=O)NCCc3c(C)cccc3C)c2)NC(=O)N1` (stereo unspecified), the IC50 (at Rhodopsin kinase GRK1; in assay [2]) was greater than 100 µM each time.

Take `CC1=C(C(=O)Nc2ccc3[nH]ncc3c2)C(c2ccc(F)c(C(=O)NCc3cc(C(F)(F)F)cc(C(F)(F)F)c3)c2)NC(=O)N1` (stereo unspecified): the IC50 (against Rhodopsin kinase GRK1; in assay [1]; in assay [2]) was greater than 100 µM throughout.

Take `CC1=C(C(=O)Nc2ccc3[nH]ncc3c2)C(c2ccc(F)c(C(=O)NCc3c(Cl)cccc3Cl)c2)NC(=O)N1` (stereo unspecified): the half-inhibitory concentration (IC50) (against Rhodopsin kinase GRK1; in assay [1]; in assay [2]) was greater than 100 µM in each case.

Regarding `CC1=C(C(=O)Nc2ccc3[nH]ncc3c2)C(c2ccc(F)c(C(=O)NCc3c(F)cccc3F)c2)NC(=O)N1` (stereo unspecified), the IC50 is greater than 100 µM against Rhodopsin kinase GRK1, 0.11 µM in assay [3], 5 µM in assay [1] and greater than 100 µM in assay [2]. Also, the outcome in assay [6] was Active.

In the case of `CC1=C(C(=O)Nc2ccc3[nH]ncc3c2)C(c2ccc(F)c(C(=O)NCc3c(C)cccc3C)c2)NC(=O)N1` (stereo unspecified), the IC50 (on Rhodopsin kinase GRK1; in assay [2]) was greater than 100 µM in each case. For the same compound, the result in assay [5] was Active.

For the compound `COc1ccc(CNC(=O)c2cc(C3NC(=O)NC(C)=C3C(=O)Nc3ccc4[nH]ncc4c3)ccc2F)cc1` (stereo unspecified), the IC50 against Rhodopsin kinase GRK1 was greater than 100 µM; in assay [1], 8.1 µM; in assay [2], greater than 100 µM.

For the compound `CNC(=O)c1cc(C2NC(=O)NC(C)=C2C(=O)Nc2ccc3[nH]ncc3c2)ccc1F` (stereo unspecified), the half-maximal inhibitory concentration (IC50) at Rhodopsin kinase GRK1 was greater than 100 µM; in assay [3] it was 0.56 µM; in assay [1] it was greater than 100 µM; in assay [2], greater than 100 µM.

Consider `CC1=C(C(=O)Nc2ccc3[nH]ncc3c2)C(c2ccc(F)c(C(=O)NCc3ncccc3C)c2)NC(=O)N1` (stereo unspecified), for which the IC50 (at Rhodopsin kinase GRK1; in assay [2]) was greater than 100 µM throughout.
